Experimental data reported in ChEMBL document CHEMBL1156388, “Modulation of the multidrug-resistance phenotype by new tropane alkaloid aromatic esters from Erythroxylum pervillei” (J Nat Prod, 2001).
Values after ≈ are worked out from the molar mass of the structure shown. Active and inactive are the calls of the source. The calls are words filed in the database; no cut-off is given here.

Legend:
[1] = Cytotoxicity against human BC1 cells; assay type: functional; conditions: read-out: ED50 (the source's name)
Lu1 = assay: Cytotoxicity against human Lu1 cells; assay type: functional; conditions: read-out: ED50 (the source's name)
Col2 = assay: Cytotoxicity against human Col2 cells; assay type: functional; conditions: read-out: ED50 (the source's name)
KB = assay: Cytotoxicity against human KB cells; assay type: functional; conditions: read-out: ED50 (the source's name)
[2] = Cytotoxicity against human multidrug-resistant KBV1 cells in presence of vinblastin; assay type: functional; conditions: KB-V1, read-out: ED50 (the source's name)
[3] = Cytotoxicity against human multidrug-resistant KBV1 cells in absence of vinblastin; assay type: functional; conditions: KB-V1, read-out: ED50 (the source's name)
LNCaP = assay: Cytotoxicity against human LNCAP cells; assay type: functional; conditions: read-out: ED50 (the source's name)
SW626 = assay: Cytotoxicity against human SW626 cells; assay type: functional; conditions: read-out: ED50 (the source's name)
[4] = Cytotoxicity against human multidrug-resistant SKVLB1 cells; assay type: functional, cell-based
SK-OV-3 = assay: Cytotoxicity against human SKOV3 cells; assay type: functional, cell-based
[5] = Cytotoxicity against human multidrug-resistant SKVLB1 cells in presence of adriamycin; assay type: functional, cell-based
LOX IMVI [6] = assay: Increase in DINIB-induced cytotoxicity against human LOXIMVI at 0.8 to 12.5 ug/mL; assay type: functional, cell-based
Outline: (§1)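 Modulator dose ranges were chosen to give full dose–response curves and were combined with DINIB, an MDR-substrate cytotoxic agent, at nontoxic modulator concentrations. 5-Fluorouracil, a non-MDR agent, served as the negative-control drug. MDR1 expression and function: HCT-15 and UO-31 high, CAKI-1 moderate, LOX IMVI none (no MDR phenotype). The read-out was enhancement of DINIB growth inhibition.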

[7] = biological target: T1, ATP-dependent translocase ABCB1 (Homo sapiens, UniProt P08183); assay: Modulation of P-gp in human HCT15 cells assessed as increase in DINIB-induced cytotoxicity at 3.1 to 50 ug/mL; assay type: cell-based; conditions: hct-15; outline: as §1
[8] = biological target: T1, ATP-dependent translocase ABCB1; assay: Modulation of P-gp in human UO31 cells assessed as increase in DINIB-induced cytotoxicity at 3.1 to 50 ug/mL; assay type: cell-based; conditions: uo-31; outline: as §1
[9] = biological target: T1, ATP-dependent translocase ABCB1; assay: Modulation of P-gp in human CAKI1 cells assessed as increase in DINIB-induced cytotoxicity at 3.1 to 50 ug/mL; assay type: cell-based; conditions: caki-1; outline: as §1
LOX IMVI [10] = assay: Increase in DINIB-induced cytotoxicity against human LOXIMVI at 3.1 to 50 ug/mL; assay type: functional, cell-based; outline: as §1
[11] = biological target: T1, ATP-dependent translocase ABCB1; assay: Modulation of P-gp in human HCT15 cells assessed as increase in DINIB-induced cytotoxicity at 0.2 to 3.1 ug/mL; assay type: cell-based; conditions: hct-15; outline: as §1
[12] = biological target: T1, ATP-dependent translocase ABCB1; assay: Modulation of P-gp in human UO31 cells assessed as increase in DINIB-induced cytotoxicity at 0.2 to 3.1 ug/mL; assay type: cell-based; conditions: uo-31; outline: as §1
[13] = biological target: T1, ATP-dependent translocase ABCB1; assay: Modulation of P-gp in human CAKI1 cells assessed as increase in DINIB-induced cytotoxicity at 0.2 to 3.1 ug/mL; assay type: cell-based; conditions: caki-1; outline: as §1
LOX IMVI [14] = assay: Increase in DINIB-induced cytotoxicity against human LOXIMVI at 0.2 to 3.1 ug/mL; assay type: functional, cell-based; outline: as §1
[15] = biological target: T1, ATP-dependent translocase ABCB1; assay: Modulation of P-gp in human HCT15 cells assessed as increase in DINIB-induced cytotoxicity at 0.2 to 12.5 ug/mL; assay type: cell-based; conditions: hct-15; outline: as §1
[16] = biological target: T1, ATP-dependent translocase ABCB1; assay: Modulation of P-gp in human CAKI1 cells assessed as increase in DINIB-induced cytotoxicity at 0.2 to 12.5 ug/mL; assay type: cell-based; conditions: caki-1; outline: as §1
[17] = biological target: T1, ATP-dependent translocase ABCB1; assay: Modulation of P-gp in human UO31 cells assessed as increase in DINIB-induced cytotoxicity at 0.2 to 12.5 ug/mL; assay type: cell-based; conditions: uo-31; outline: as §1
LOX IMVI [18] = assay: Increase in DINIB-induced cytotoxicity against human LOXIMVI at 0.2 to 12.5 ug/mL; assay type: functional, cell-based; outline: as §1
[19] = biological target: T1, ATP-dependent translocase ABCB1; assay: Modulation of P-gp in human HCT15 cells assessed as increase in DINIB-induced cytotoxicity at 1.5 to 25 ug/mL; assay type: cell-based; conditions: hct-15
Outline: (§2)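 NCI tumour-panel lines of differing MDR1 expression and function (HCT-15 and UO-31 high, CAKI-1 moderate, LOX IMVI none) were exposed to the MDR-substrate cytotoxin DINIB with or without modulator. 5-Fluorouracil, a non-MDR agent, served as the negative control; verapamil and cyclosporin A were reference modulators. Modulator concentrations spanned full dose–response curves. Maximum escalation of DINIB toxicity was taken at nontoxic modulator concentrations.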

[20] = biological target: T1, ATP-dependent translocase ABCB1; assay: Modulation of P-gp in human UO31 cells assessed as increase in DINIB-induced cytotoxicity at 1.5 to 25 ug/mL; assay type: cell-based; conditions: uo-31; outline: as §2
[21] = biological target: T1, ATP-dependent translocase ABCB1; assay: Modulation of P-gp in human CAKI1 cells assessed as increase in DINIB-induced cytotoxicity at 1.5 to 25 ug/mL; assay type: cell-based; conditions: caki-1; outline: as §2
LOX IMVI [22] = assay: Increase in DINIB-induced cytotoxicity against human LOXIMVI at 1.5 to 25 ug/mL; assay type: functional, cell-based; outline: as §2

T1 sequence (P08183 whole entry): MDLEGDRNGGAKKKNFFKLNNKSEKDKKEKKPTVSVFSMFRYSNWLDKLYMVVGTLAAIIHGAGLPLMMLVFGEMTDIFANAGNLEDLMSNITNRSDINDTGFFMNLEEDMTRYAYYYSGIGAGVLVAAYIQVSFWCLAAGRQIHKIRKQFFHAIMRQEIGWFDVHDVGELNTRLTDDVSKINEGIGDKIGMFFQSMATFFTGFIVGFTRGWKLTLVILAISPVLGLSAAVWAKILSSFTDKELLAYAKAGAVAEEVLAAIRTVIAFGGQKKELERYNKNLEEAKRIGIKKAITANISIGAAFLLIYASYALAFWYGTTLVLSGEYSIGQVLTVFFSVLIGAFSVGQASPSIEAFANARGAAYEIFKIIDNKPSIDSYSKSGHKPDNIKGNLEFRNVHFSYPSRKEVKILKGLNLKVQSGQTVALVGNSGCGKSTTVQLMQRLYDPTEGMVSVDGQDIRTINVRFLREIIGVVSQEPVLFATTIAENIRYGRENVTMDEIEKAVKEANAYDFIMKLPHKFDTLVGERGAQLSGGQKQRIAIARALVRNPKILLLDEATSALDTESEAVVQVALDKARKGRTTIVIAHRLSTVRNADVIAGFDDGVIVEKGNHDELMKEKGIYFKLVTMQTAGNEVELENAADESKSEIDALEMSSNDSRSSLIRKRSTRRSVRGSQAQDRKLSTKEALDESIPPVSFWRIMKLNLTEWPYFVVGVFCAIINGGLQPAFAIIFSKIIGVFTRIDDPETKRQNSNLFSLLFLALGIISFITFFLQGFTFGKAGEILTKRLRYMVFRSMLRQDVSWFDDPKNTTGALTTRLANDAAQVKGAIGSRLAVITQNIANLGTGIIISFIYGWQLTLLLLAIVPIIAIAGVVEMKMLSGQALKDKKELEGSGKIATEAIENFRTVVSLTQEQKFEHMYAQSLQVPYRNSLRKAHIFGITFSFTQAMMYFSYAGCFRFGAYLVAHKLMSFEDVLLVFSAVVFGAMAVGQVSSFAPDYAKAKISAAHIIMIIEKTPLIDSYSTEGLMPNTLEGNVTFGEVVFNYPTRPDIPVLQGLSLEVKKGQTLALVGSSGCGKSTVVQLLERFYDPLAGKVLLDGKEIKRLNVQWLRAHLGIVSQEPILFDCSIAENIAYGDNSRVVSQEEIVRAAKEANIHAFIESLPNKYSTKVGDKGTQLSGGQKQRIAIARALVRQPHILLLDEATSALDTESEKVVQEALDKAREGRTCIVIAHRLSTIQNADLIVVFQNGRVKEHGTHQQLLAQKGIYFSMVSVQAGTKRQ

Structure (SMILES) | EC50 [1] | EC50 (Lu1) | EC50 (Col2) | EC50 (KB) | EC50 [2] | EC50 [3] | EC50 (LNCaP) | EC50 (SW626) | IC50 [4] | IC50 (SK-OV-3) | IC50 [5] | also measured
COc1cc(/C=C/C(=O)O[C@H]2[C@@H](O)[C@@H]3C[C@H](OC(=O)c4cc(OC)c(OC)c(OC)c4)C[C@H]2[N+]3(C)[O-])cc(OC)c1OC (stereo partly specified) | > 20 µg/mL | > 20 µg/mL | > 20 µg/mL | > 20 µg/mL | > 20 µg/mL | > 20 µg/mL | > 20 µg/mL | > 20 µg/mL | > 10000 nM | > 10000 nM | > 10000 nM | –
COc1ccc(CCN(C)CCCC(C#N)(c2ccc(OC)c(OC)c2)C(C)C)cc1OC (stereo unspecified) | – | – | – | – | – | – | – | – | – | – | – | Activity (LOX IMVI [6]): Active
COc1cc(/C=C/C(=O)O[C@@H]2C[C@@H]3[C@@H](OC(=O)/C=C/c4cc(OC)c(OC)c(OC)c4)[C@@H](O)[C@H](C2)N3C)cc(OC)c1OC [PERVILLEINE D] | 15 µg/mL (≈ 24.4 µM) | 15.1 µg/mL (≈ 24.6 µM) | 4.9 µg/mL (≈ 7.98 µM) | 11 µg/mL (≈ 17.9 µM) | 0.2 µg/mL | 9 µg/mL (≈ 14.7 µM) | 14.1 µg/mL (≈ 23 µM) | 6.5 µg/mL (≈ 10.6 µM) | – | – | – | Activity [7]: Active; Activity [8]: Active; Activity [9]: Active; Activity (LOX IMVI [10]): inactive
COc1cccc2c1C(=O)c1c(O)c3c(c(O)c1C2=O)C[C@@](O)(C(=O)CO)C[C@@H]3O[C@H]1C[C@H](N)[C@H](O)[C@H](C)O1 [DOXORUBICIN] | – | – | – | – | – | – | – | – | 2200 nM | 8 nM | – | –
COc1cc(/C=C/C(=O)O[C@H]2[C@@H](O)[C@@H]3C[C@H](OC(=O)c4cc(OC)c(OC)c(OC)c4)C[C@H]2N3C)cc(OC)c1OC [PERVILLEINE A] | > 20 µg/mL | > 20 µg/mL | > 20 µg/mL | > 20 µg/mL | 0.3 µg/mL | > 20 µg/mL | > 20 µg/mL | > 20 µg/mL | > 10000 nM | > 10000 nM | 650 nM | –
CN1C2C[C@@H](OC(=O)Cc3ccccc3)CC1[C@H](O)[C@@H]2O | > 20 µg/mL | > 20 µg/mL | > 20 µg/mL | > 20 µg/mL | > 20 µg/mL | > 20 µg/mL | > 20 µg/mL | > 20 µg/mL | – | – | – | –
COc1cc(/C=C/C(=O)O[C@H]2C[C@H]3C[C@H](OC(=O)/C=C/c4cc(OC)c(OC)c(OC)c4)[C@@H](C2)N3C)cc(OC)c1OC [PERVILLEINE C] | 2.8 µg/mL (≈ 4.68 µM) | 2.3 µg/mL (≈ 3.85 µM) | 4.1 µg/mL (≈ 6.86 µM) | 2.2 µg/mL (≈ 3.68 µM) | 0.1 µg/mL | 9 µg/mL (≈ 15.1 µM) | > 20 µg/mL | 1.4 µg/mL (≈ 2.34 µM) | > 10000 nM | 2800 nM | 80 nM | Activity [11]: Active; Activity [12]: Active; Activity [13]: Active; Activity (LOX IMVI [14]): inactive
COc1cc(/C=C/C(=O)O[C@H]2C[C@@H]3C[C@H](OC(=O)c4cc(OC)c(OC)c(OC)c4)C[C@H]2N3C)cc(OC)c1OC [PERVILLEINE B] | 9.4 µg/mL (≈ 16.4 µM) | 3.1 µg/mL (≈ 5.42 µM) | 1.3 µg/mL (≈ 2.27 µM) | > 20 µg/mL | 0.1 µg/mL | 8.8 µg/mL (≈ 15.4 µM) | 1 µg/mL (≈ 1.75 µM) | 3.2 µg/mL (≈ 5.6 µM) | > 10000 nM | 3800 nM | 120 nM | Activity [15]: Active; Activity [16]: Active; Activity [17]: Active; Activity (LOX IMVI [18]): inactive
COc1cc(/C=C/C(=O)O[C@H]2C[C@@H]3C[C@H](OC(=O)Cc4cccc(O)c4)C[C@H]2N3C)cc(OC)c1OC [PERVILLEINE E] | > 20 µg/mL | > 20 µg/mL | 13.4 µg/mL (≈ 26.2 µM) | 14.7 µg/mL (≈ 28.7 µM) | 1.9 µg/mL | > 20 µg/mL | > 20 µg/mL | 8.4 µg/mL (≈ 16.4 µM) | – | – | – | –
COc1cc(C(=O)O[C@H]2C[C@H]3CC[C@@H](C2)N3C)cc(OC)c1OC | > 20 µg/mL | > 20 µg/mL | > 20 µg/mL | > 20 µg/mL | > 20 µg/mL | > 20 µg/mL | > 20 µg/mL | > 20 µg/mL | – | – | – | –
COc1cc2c(cc1OC)CN(CCc1ccc(NC(=O)c3cccc4c(=O)c5cccc(OC)c5[nH]c34)cc1)CC2 | – | – | – | – | – | – | – | – | 14000 nM | 8100 nM | 20 nM | –
COc1cc(/C=C/C(=O)O[C@H]2C[C@@H]3C[C@H](OC(=O)Cc4ccccc4)C[C@H]2N3C)cc(OC)c1OC [PERVILLEINE F] | > 20 µg/mL | > 20 µg/mL | 4.9 µg/mL (≈ 9.89 µM) | > 20 µg/mL | 0.2 µg/mL | > 20 µg/mL | > 20 µg/mL | > 20 µg/mL | – | – | – | Activity [19]: Active; Activity [20]: Active; Activity [21]: Active; Activity (LOX IMVI [22]): inactive
